{"source": "ChEMBL document CHEMBL5236601", "about": "“Development and Utility of a PAK1-Selective Degrader” (J Med Chem, 2022)", "type_in_all_cases": "functional, cell-based", "key": {"MCF7 [1]": {"test_system": "MCF7", "assay": "Antiproliferative activity against human MCF7 cells assessed as cell viability measured after 72 hrs incubation by MTT assay", "method_in_brief": "(§1)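 Seeded at 2 x 10^3 cells/well overnight, then exposed to a range of concentrations for 72 hours (the figure legend states 96 hr). Cell viability read by MTT, with medium alone as blank. Triplicate wells, at least three independent experiments. IC50/EC50 from curve fitting, reported as means ± SD (n=3).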"}, "MCF7 [2]": {"test_system": "MCF7", "assay": "Antiproliferative activity against human MCF7 cells assessed as effect on doxycycline-induced PAK1-specific shRNA mediated reduction in PAK1 expression by measuring reduction in cell index after 114 hrs"}, "[3]": {"assay": "(§2) Antiproliferative activity against human OMM-1 cells assessed as cell viability measured after 72 hrs incubation by MTT assay", "conditions": "OMM-1, 72 h", "method_in_brief": "as §1"}, "[4]": {"assay": "(§3) Antiproliferative activity against human HeyA8 cells assessed as cell viability measured after 72 hrs incubation by MTT assay", "conditions": "HEY A8, 72 h", "method_in_brief": "as §1"}, "OVCAR-3": {"test_system": "OVCAR-3", "assay": "Antiproliferative activity against human OVCAR-3 cells assessed as cell viability measured after 72 hrs incubation by MTT assay", "method_in_brief": "as §1"}, "OMM-1": {"test_system": "OMM-1", "assay": "as §2", "method_in_brief": "as §1"}, "HEY A8": {"test_system": "HEY A8", "assay": "as §3", "method_in_brief": "as §1"}}, "note": "Calls of active or inactive are those of the source. The calls are words filed in the database; no cut-off is given here."}
{"compound": "CC(C)NC(=O)N1CC[C@@H](NC2=Nc3cc(F)ccc3N(CC(F)F)c3ccc(Cl)cc32)C1", "values": [{"measurement": "EC50", "setting": "MCF7 [1]; MCF7, 72 h", "result": 11.8, "unit": "µM"}, {"measurement": "Activity", "setting": "MCF7 [2]", "result": "Active"}, {"measurement": "EC50", "setting": "[3]", "result": 12, "unit": "µM"}, {"measurement": "EC50", "setting": "[4]", "result": 33.6, "unit": "µM"}, {"measurement": "EC50", "setting": "OVCAR-3; OVCAR-3, 72 h", "result": 8.9, "unit": "µM"}]}
{"compound": "Nc1cccc2c1CN(C1CCC(=O)NC1=O)C2=O", "note": "(centres undefined)", "values": [{"measurement": "Activity", "setting": "MCF7 [1]", "result": "inactive"}, {"measurement": "Activity", "setting": "OMM-1", "result": "inactive"}, {"measurement": "Activity", "setting": "HEY A8", "result": "inactive"}, {"measurement": "Activity", "setting": "OVCAR-3", "result": "inactive"}]}
